Experimental data: ChEMBL document CHEMBL5149984, “Discovery of HN37 as a Potent and Chemically Stable Antiepileptic Drug Candidate” (J Med Chem, 2021)

Assays:
[1] = Ratio of TD50 for Kunming mouse to ED50 for anticonvulsant activity in Kunming mouse; type: toxicity; conditions: read-out: Ratio TD50/ED50
Procedure, shortened: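 KM mice given compound orally as a fresh 0.5% CMC-Na suspension (20 mL/kg), tested 1 h later. ED50 from the MES test (protection from hindlimb tonic extension; ear-clip stimulus 160 V). TD50 from the rotarod test as motor impairment. Both from dose–response nonlinear regression with 95% CI.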

[2] = biological target: CYP2B6 (Homo sapiens, UniProt P20813); assay: Inhibition of human liver microsome CYP2B6 at 0.10 to 50 uM preincubated with NADPH for 0.5 hrs followed by substrate addition by LC-MS/MS method relative to control; type: ADME; conditions: liver microsomes, dose 0.1-50 µM
[3] = Metabolic stability in human liver microsomes assessed as intrinsic clearance; type: ADME, Microsome; conditions: read-out: CLH
[4] = biological target: Cytochrome P450 1A2 (Homo sapiens, UniProt P05177); assay: Time dependent inhibition of human liver microsome CYP1A2 preincubated for 0.5 hrs in absence of NADPH followed by substrate addition by LC-MS/MS method; type: ADME, microsomes
Procedure, shortened: (§1)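 Human liver microsomes preincubated 0.5 h with 0.10–50 μM test compound, with or without NADPH, then CYP-specific probe substrate added and incubation continued. Metabolite measured by LC-MS/MS; % activity remaining relative to no-compound control; IC50 fitted by Probit model. For CYP3A4, midazolam 1′-hydroxylation and testosterone 6β-hydroxylation were read separately.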

[5] = AUC(0 to t) in Sprague-Dawley rat brain at 6 mg/kg, po measured upto 24 hrs by LC-MS/MS method; type: ADME, organism-based; set-up: dose 6 mg/kg, time < 24 hrs, route po
Procedure, shortened: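 Separate experiment in male SD rats given 6 mg/kg orally; blood and brain concentrations measured concurrently. Samples extracted with acetonitrile (brain homogenized in 10 volumes acetonitrile and sonicated) and analysed by LC−MS/MS; AUC0−t by trapezoidal method.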

[6] = biological target: CYP2C19 (Homo sapiens, UniProt P33261); assay: Ratio of IC50 for human liver microsome CYP2C19 in absence of NADPH to IC50 for human liver microsome CYP2C19 in presence of NADPH; conditions: liver microsomes, read-out: Ratio IC50
[7] = biological target: Cytochrome P450 3A4 (Homo sapiens, UniProt P08684); assay: Time dependent inhibition of human liver microsome CYP3A4 preincubated for 0.5 hrs in presence or absence of NADPH followed by testosterone addition by LC-MS/MS method; type: ADME, microsomes; procedure, shortened: as §1
[8] = biological target: Cytochrome P450 2C19 (Homo sapiens, UniProt P33261); assay: Time dependent inhibition of human liver microsome CYP2C19 preincubated for 0.5 hrs in presence or absence of NADPH followed by substrate addition by LC-MS/MS method; type: ADME, microsomes; procedure, shortened: as §1
[9] = biological target: T1, Potassium voltage-gated channel subfamily KQT member 2/member 3 (Rattus norvegicus) (UniProt O88943+O88944); assay: Agonist activity at rat KCNQ2/3 channel expressed in CHO cells assessed as amplitude change of outward current at 0.1 uM by patch clamp method; type: cell-based; conditions: filed as agonist
Procedure, shortened: (§2)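 Whole-cell patch clamp at room temperature on CHO cells (DMEM/F12, 10% FBS) transiently co-transfected with EGFP and hKCNQ1, rKCNQ2, rKCNQ3 A278T, hKCNQ4 or hKCNQ5; KCNQ2/3 at 1:1 cDNA ratio. Pipette solution 145 mM KCl, 5 mM MgATP, pH 7.3; bath 140 mM NaCl, 5 mM KCl, pH 7.4, under perfusion. V1/2 from Boltzmann fits; I/I0 is current amplitude with versus without compound; n = 4−6.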

[10] = test system: Mus musculus; assay: Anticonvulsant activity in MES induced Kunming mouse model of seizure at 2.5 mg/kg, po after 0.25 to 2 hr; type: functional; conditions: time 0.25-2 hrs
Procedure, shortened: (§3)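 MES test in male KM mice. Compounds freshly suspended in 0.5% CMC-Na and given by gavage at 20 mL/kg; 160 V stimulus through ear clips. Protection scored as absence of hindlimb tonic extension; time course at 0.25, 0.5, 1 and 2 h, otherwise tested at 1 h. ED50 from dose−response by nonlinear regression; Fisher's exact test versus vehicle.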

[11] = Cmax in Sprague-Dawley rat brain at 6 mg/kg, po measured upto 24 hrs by LC-MS/MS method; type: ADME, organism-based; set-up: time < 24 hrs, dose 6 mg/kg, route po
Procedure, shortened: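 Male SD rats (180−220 g) given single oral doses of 2, 6 and 20 mg/kg; handled as in the mouse PK study (fasted 12 h before and 2 h after dosing, 5% DMSO/5% Tween 80/90% saline formulation). In a separate 6 mg/kg p.o. set, blood and brain were sampled together. Plasma and brain levels by LC−MS/MS.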

[12] = Neurotoxicity in Kunming mouse assessed as motor impairment rate at 90 mg/kg, po after 1 hr by rotarod test; type: toxicity, organism-based; conditions: in vivo
Procedure, shortened: (§4)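 Male KM mice dosed intragastrically with compound freshly suspended in 0.5% CMC-Na. Rotarod performance scored 1 h after dosing as the fraction of animals showing motor impairment. Fisher's exact test versus vehicle; TD50 from nonlinear dose−response fit.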

[13] = organism: Rattus norvegicus; assay: Potency index, ratio of retigabine ED50 to test compound ED50 for anticonvulsant activity in MES induced rat model of seizure after 1 hr; type: functional
[14] = Half life in Kunming mouse plasma at 2 mg/kg, iv measured upto 24 hrs by LC-MS/MS method; type: ADME, organism-based
Procedure, shortened: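 Male KM mice (n = 3 per time point) given 2 mg/kg i.v. in normal saline with 1% Tween 80, diluted from the oral formulation. Retro-orbital plexus blood taken at 0.083–24 h. Plasma extracted with acetonitrile plus internal standard and assayed by LC−MS/MS.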

[15] = Half life in Kunming mouse plasma at 5 mg/kg, po measured upto 24 hrs by LC-MS/MS method; type: ADME, organism-based
Procedure, shortened: (§5)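 Male KM mice (18−24 g) fasted 12 h before and 2 h after dosing, given 5 mg/kg orally in 5% DMSO/5% Tween 80/90% normal saline (n = 3 per time point). Aortic blood taken at 0.25–24 h and whole brain collected. Acetonitrile extraction with internal standard, then LC−MS/MS. Bioavailability calculated against the 2 mg/kg i.v. arm.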

[16] = Oral bioavailability in Kunming mouse plasma at 5 mg/kg measured upto 24 hrs by LC-MS/MS method; type: ADME, organism-based; procedure, shortened: as §5
[17] = Ratio of AUC(0 to t) in Kunming mouse brain to plasma at 5 mg/kg, po measured upto 24 hrs by LC-MS/MS method; type: ADME, organism-based; conditions: brain and plasma; procedure, shortened: as §5
[18] = Metabolic stability in monkey liver microsomes assessed as intrinsic clearance; type: ADME, Macaca mulatta, Microsome; conditions: rhesus monkey, read-out: CLH
[19] = Ratio of drug concentration in Kunming mouse brain to plasma by rotarod test
[20] = biological target: T1, Potassium voltage-gated channel subfamily KQT member 2/member 3 (Rattus norvegicus); assay: Agonist activity at rat KCNQ2/3 channel expressed in CHO cells assessed as amplitude change of outward current at 10 uM by patch clamp method; type: cell-based; conditions: filed as agonist; procedure, shortened: as §2
[21] = test system: Mus musculus; assay: Anticonvulsant activity in MES induced Kunming mouse model of seizure at 30 mg/kg, po after 1 hr; type: functional; procedure, shortened: as §3
[22] = biological target: Potassium voltage-gated channel subfamily KQT member 5 (Homo sapiens) (UniProt Q9NR82); assay: Agonist activity at human KCNQ5 channel expressed in CHO cells assessed as amplitude change of outward current at 10 uM by patch clamp method; type: cell-based; conditions: filed as agonist; procedure, shortened: as §2
[23] = Neurotoxicity in Kunming mouse assessed as motor impairment rate at 250 mg/kg, po after 1 hr by rotarod test; type: toxicity, organism-based; conditions: in vivo; procedure, shortened: as §4
[24] = test system: Mus musculus; assay: Anticonvulsant activity in MES induced Kunming mouse model of seizure at 60 mg/kg, po; type: functional; procedure, shortened: as §3

Cytochrome P450 2C19, sequence (P33261 whole entry): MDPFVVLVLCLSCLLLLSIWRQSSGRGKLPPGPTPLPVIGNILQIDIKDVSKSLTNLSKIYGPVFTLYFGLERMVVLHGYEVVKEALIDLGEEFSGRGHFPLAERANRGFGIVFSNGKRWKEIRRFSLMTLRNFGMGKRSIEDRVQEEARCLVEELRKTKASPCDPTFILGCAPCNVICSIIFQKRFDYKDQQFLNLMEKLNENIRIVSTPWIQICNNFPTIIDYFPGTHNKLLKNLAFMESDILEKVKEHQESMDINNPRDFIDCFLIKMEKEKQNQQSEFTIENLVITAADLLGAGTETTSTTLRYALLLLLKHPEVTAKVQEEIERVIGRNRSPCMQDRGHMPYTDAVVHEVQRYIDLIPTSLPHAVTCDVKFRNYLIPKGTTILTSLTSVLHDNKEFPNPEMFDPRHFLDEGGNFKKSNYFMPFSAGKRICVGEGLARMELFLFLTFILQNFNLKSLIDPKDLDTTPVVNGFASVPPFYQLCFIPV
CYP2C19, sequence (P33261 whole entry): as above
Potassium voltage-gated channel subfamily KQT member 5 (Homo sapiens), sequence (Q9NR82 whole entry): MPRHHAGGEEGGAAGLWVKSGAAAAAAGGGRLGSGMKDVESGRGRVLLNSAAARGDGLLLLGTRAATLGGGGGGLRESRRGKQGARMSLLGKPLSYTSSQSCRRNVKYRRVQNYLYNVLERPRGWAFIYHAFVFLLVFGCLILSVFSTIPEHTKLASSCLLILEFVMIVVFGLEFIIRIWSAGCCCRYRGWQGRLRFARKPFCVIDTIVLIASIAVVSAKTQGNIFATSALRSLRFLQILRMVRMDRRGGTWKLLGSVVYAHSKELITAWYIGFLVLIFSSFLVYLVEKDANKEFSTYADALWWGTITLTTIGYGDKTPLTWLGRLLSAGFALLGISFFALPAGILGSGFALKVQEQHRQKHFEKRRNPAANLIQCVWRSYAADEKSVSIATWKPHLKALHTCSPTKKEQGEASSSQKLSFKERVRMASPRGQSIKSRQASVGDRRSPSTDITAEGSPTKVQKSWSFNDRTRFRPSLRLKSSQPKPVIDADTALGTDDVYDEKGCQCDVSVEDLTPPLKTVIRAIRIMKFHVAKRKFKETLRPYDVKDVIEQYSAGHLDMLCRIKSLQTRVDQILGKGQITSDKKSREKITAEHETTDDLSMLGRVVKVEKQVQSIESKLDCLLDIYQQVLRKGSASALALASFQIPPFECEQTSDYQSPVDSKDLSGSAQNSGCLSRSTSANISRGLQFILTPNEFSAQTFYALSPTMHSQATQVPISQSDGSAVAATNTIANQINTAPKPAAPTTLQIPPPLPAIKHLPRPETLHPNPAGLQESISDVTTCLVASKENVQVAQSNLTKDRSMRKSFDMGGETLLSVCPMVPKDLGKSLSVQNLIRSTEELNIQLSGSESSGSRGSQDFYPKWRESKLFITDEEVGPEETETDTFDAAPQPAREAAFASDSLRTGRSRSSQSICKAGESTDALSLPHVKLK
Cytochrome P450 3A4, sequence (P08684 whole entry): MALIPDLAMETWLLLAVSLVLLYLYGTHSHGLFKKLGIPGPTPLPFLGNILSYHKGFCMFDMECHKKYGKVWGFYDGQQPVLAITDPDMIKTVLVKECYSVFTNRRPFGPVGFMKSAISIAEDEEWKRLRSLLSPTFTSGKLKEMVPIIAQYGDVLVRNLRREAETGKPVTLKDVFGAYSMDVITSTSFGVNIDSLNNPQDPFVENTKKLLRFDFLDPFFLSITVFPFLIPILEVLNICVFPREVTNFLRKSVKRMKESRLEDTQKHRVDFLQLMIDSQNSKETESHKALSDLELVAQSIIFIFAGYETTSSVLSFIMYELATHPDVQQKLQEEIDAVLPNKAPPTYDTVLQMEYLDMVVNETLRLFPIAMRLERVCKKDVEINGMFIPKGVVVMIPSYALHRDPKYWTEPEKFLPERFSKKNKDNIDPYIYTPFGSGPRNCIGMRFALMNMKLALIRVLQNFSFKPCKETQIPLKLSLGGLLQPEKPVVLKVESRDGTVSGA
CYP2B6, sequence (P20813 whole entry): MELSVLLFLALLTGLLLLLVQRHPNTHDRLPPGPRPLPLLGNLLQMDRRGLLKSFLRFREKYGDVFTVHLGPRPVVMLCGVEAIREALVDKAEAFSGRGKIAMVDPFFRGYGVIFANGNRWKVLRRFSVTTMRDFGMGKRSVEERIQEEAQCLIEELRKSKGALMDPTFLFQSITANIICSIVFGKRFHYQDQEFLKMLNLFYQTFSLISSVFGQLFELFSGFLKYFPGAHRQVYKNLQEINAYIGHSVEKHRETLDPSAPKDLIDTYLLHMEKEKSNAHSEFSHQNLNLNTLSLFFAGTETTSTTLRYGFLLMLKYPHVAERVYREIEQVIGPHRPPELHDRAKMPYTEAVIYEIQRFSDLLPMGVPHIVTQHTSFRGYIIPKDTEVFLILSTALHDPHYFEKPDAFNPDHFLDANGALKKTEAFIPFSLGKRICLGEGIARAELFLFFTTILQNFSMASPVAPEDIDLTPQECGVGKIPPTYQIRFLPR
Cytochrome P450 1A2, sequence (P05177 whole entry): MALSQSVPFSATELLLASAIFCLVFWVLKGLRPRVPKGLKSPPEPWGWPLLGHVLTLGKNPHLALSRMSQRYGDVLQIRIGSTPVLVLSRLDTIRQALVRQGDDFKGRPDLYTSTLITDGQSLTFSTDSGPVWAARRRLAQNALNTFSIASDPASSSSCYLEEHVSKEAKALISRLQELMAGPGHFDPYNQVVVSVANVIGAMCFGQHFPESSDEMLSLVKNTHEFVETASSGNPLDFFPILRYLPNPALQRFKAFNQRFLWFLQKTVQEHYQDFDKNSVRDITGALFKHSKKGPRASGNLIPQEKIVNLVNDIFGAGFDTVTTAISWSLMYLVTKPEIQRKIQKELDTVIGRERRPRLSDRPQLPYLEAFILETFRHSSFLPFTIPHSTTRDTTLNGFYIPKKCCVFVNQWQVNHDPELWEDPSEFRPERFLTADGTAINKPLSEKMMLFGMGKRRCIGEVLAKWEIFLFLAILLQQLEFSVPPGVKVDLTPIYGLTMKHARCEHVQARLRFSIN

**Q.** For `C#CCN(Cc1ccc(F)cc1)c1cc(C)c(NC(=O)OC)c(C)c1`, which selectivity ratio [1] is on record?
**A.** The selectivity ratio was 43.2.

**Q.** What about the inhibition at 0.5 h, up to 50 µM [2] of the same compound?
**A.** The inhibition at 0.5 h, up to 50 µM was under 25%.

**Q.** What about the CLint scaled [3] of the same compound?
**A.** The CLint scaled was 62.7 mL/min/kg.

**Q.** And the IC50 [4]?
**A.** The IC50 was 142 µM.

**Q.** What about the AUC(0-t) at 24 h [5] of the same compound?
**A.** The AUC(0-t) at 24 h was 1520 ng·h/mL.

**Q.** What about the IC50 shift [6] of the same compound?
**A.** The IC50 shift was under 1.5.

**Q.** And the IC50 [7]?
**A.** Its IC50 is over 50 µM.

**Q.** What about the IC50 [8] of the same compound?
**A.** The IC50 was over 50 µM.

**Q.** What about the Activity [9] of the same compound?
**A.** The Activity was 2.77.

**Q.** What about the Activity [10] of the same compound?
**A.** Its Activity is 40%.

**Q.** And the Cmax [11]?
**A.** The Cmax was 578 ng/mL.

**Q.** And the Activity [12]?
**A.** Its Activity is 62.5%.

**Q.** What about the “Ratio ED50” value [13] of the same compound?
**A.** The value was 2.

**Q.** And the half-life [14]?
**A.** The half-life was 0.8 h.

**Q.** What about the half-life [15] of the same compound?
**A.** Its half-life is 1.95 h.

**Q.** What about the bioavailability [16] of the same compound?
**A.** The bioavailability was 24.2%.

**Q.** And the Kp at 24 h [17]?
**A.** The Kp at 24 h was 2.23.

**Q.** And the CLint scaled [18]?
**A.** Its CLint scaled is 112 mL/min/kg.

**Q.** And the Kp [19]?
**A.** Its Kp is 1.9.

**Q.** Which results are given for `CCOC(=O)Nc1ccc(NCc2ccc(F)cc2)cc1N` [EZOGABINE]?
**A.** Activity [20]: 1.97; Activity [21]: 60%; Activity [22]: 3.04; Activity [23]: 62.5%; Activity [24]: 62.5%
